High-throughput results from PubChem BioAssay.
T cruzi inh = inhibitors of intracellular T. cruzi growth, primary screen, luminescence, NIH3T3 host cells; T. cruzi beta-gal in NIH3T3, 90 h; inhibition, % (no concentration beside the values); 1.4% of 300,000 active; AID 1885, 2009;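 active means mean inhibition across valid replicates above about 55%, limit read from the data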;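 further: signal also drops with host cell toxicity which is not excluded here; 0% = plate median of DMSO wells and 100% = zero luminescence signal; higher percent means less beta-gal luminescence so fewer parasites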
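System: mouse NIH/3T3 fibroblasts infected with β-gal-expressing T. cruzi Tulahuen C4 / Input: NIH/3T3 cells, 5,000 per well / Buffer or medium: Low-serum DMEM with 2% FBS / Probe or stimulus: 5000 reporter trypomastigotes per well / Schedule: ≥90 h infection period, 3 h prior cell attachment / Measured by: GalScreen luminescence, 60 min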
Beta apoptosis = inhibitors of cytokine-induced beta cell apoptosis, primary screen, luminescence. 0.8% of 300,000 active. AID 435005, 2010. INS-1E cytokine-induced death, ATP luminescence, 48 h; percent of positive-control rescue, neutral wells zero. protection from apoptosis, % (test concentration not listed);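 active means Every replicate reaches about 75%, or at least half do and their mean reaches it too, limit read from the data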;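 further: 0% = cytokine-treated negative control wells and 100% = positive control rescue; higher means more ATP so stronger rescue from cytokine killing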
L major viab = Leishmania major promastigote growth inhibition, primary screen; 9% of 200,000 active; AID 1063, 2008; inhibition, % at 10 µM; Leishmania major promastigotes, resazurin fluorescence viability; in the data active means inhibition above about 50%;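 further: promastigotes grown with compound for 44 hours at 28 °C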
SKKanGAS inh = S. pyogenes SKKanGAS growth inhibitors in kanamycin, primary screen, streptokinase expression inhibitor project, SKKanGAS strain, BacTiter-Glo luminescence. 6 h. inhibition, % at 7.5 µM. 1.3% of 300,000 active;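 active means mean replicate score, as percent of positive control median, at least 50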;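 further: strain carries kanamycin resistance gene driven by streptokinase promoter and grows in 40 µg/ml kanamycin; loss of luminescence reflects streptokinase promoter inhibition or plain growth inhibition; 0% = median of DMSO wells and 100% = positive control at its reference dose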
Mdm2-MdmX inh = inhibitors of human Mdm2-MdmX association, primary screen, cell-based, luminescence, split luciferase, SaOS-2, uHTS; Protein Mdm4 (Homo sapiens) + E3 ubiquitin-protein ligase Mdm2 (Homo sapiens), …; 3% of 330,000 active; AID 485346, 2010; inhibition, % at 8 µM; SaOS-2 split-luciferase Mdm2/MdmX complementation;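 active means inhibition of at least 50% at 8 µM in the primary screen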
Target sequence (O15151 whole entry, looked up): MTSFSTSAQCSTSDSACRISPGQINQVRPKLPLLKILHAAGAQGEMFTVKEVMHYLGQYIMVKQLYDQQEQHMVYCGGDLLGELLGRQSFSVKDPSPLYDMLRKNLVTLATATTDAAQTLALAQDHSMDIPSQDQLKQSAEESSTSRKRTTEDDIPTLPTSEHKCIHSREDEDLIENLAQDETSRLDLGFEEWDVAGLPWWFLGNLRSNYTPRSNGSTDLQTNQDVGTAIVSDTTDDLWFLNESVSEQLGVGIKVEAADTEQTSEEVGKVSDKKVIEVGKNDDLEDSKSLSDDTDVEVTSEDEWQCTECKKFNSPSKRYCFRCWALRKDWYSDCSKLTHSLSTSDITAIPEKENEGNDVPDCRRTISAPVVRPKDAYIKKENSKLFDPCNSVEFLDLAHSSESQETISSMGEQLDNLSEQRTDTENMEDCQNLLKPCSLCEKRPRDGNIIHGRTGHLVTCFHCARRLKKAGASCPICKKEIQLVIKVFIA
Target sequence (Q00987 whole entry, looked up): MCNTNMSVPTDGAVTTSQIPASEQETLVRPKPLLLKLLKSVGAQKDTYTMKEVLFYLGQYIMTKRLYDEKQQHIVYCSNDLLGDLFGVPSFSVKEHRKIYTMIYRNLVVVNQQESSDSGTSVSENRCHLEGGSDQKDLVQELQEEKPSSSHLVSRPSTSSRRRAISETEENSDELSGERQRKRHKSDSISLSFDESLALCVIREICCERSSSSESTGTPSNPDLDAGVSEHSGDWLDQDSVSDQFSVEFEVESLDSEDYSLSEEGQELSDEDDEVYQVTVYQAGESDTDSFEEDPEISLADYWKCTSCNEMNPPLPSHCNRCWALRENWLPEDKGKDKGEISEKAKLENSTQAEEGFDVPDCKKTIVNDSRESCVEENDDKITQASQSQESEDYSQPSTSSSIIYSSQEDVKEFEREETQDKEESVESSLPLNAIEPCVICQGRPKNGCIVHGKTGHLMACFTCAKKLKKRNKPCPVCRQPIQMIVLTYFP
CSC inhib = cancer stem cell viability inhibitors, primary screen, luminescence; 1.1% of 300,000 active; inhibition, % at 7.5 µM; AID 2717, 2010; cancer stem cell-like cells viability; in the data active means inhibition above about 75%; tested in HMLE shEcad cells
Mdm2-MdmX conf = Mdm2-MdmX complex disruptors, retested hits, confirmation, luminescence, single concentration. shares compounds with Mdm2-MdmX inh. Mdm2-MdmX binding, luminescent assay. AID 489028, 2010. 55% of 10,000 active. inhibition, % at 8 µM; in the data active means inhibition above about 40%
FLuc counter = full-length luciferase signal inhibition, confirmation, counter-screen for Mdm2/MdmX interaction inhibitor project, cell-based, single concentration, SaOS-2; shares compounds with Mdm2-MdmX inh; SaOS-2 full-length luciferase counterscreen, luminescence; inhibition, % at 8 µM; 77% of 6,200 active; AID 504607, 2011;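 active means mean inhibition at 8 µM reaching about 37%, which flags the compound as non-specific, limit read from the data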;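 further: p53-null SaOS-2 cells with luciferase driven by a doxycycline-inducible promoter; compound on cells about two nights before reading with doxycycline added after day one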
An asterisk follows results filed as active; ? = inconclusive; nt = no result shown. Hits are enriched below; roughly 9.4% of the tested compounds scored in any of these assays.

SMILES	T cruzi inh	Beta apoptosis	L major viab	SKKanGAS inh	Mdm2-MdmX inh	CSC inhib	Mdm2-MdmX conf	FLuc counter
CNc1nc(Nc2ccc(Br)cc2)nc(N)c1[N+](=O)[O-]	-2	-3	50*	32	67*	1	-20	nt
c1ccc(COc2ccccc2CNC23CC4CC(CC(C4)C2)C3)cc1	56*	35	71*	0	96*	41	70*	59*
COc1ccc(/C=C/C(=O)c2ccc3c(c2)OCCO3)cc1[N+](=O)[O-]	0	-20	44	-5	37	17	nt	nt
C[C@@H]1CN([C@H](C)CO)C(=O)c2cc(NC(=O)Nc3ccc(C(F)(F)F)cc3)ccc2O[C@H]1CN(C)S(=O)(=O)c1ccccc1	nt	40	nt	nt	74*	60	30	nt
COc1cccc(-c2cc(=O)c3cc(NC(=O)c4ccc(N(C)C)cc4)ccc3[nH]2)c1	23	4	-7	18	65*	?	60*	71*
OCCNc1nc(N2CCCCC2)nc2ccccc12	7	1	nt	6	4	34	nt	nt
COC(=O)c1c(NC(=O)COC(=O)c2ccc(C)s2)sc2c1CCCCC2	5	1	-4	-8	52*	20	13	nt
CC1CCCN(S(=O)(=O)c2ccc(C(=O)Nc3nnc(C4CC4)o3)cc2)C1 (centres undefined)	-6	10	nt	?	31	27	nt	nt
N#CC1=C(N)NC(SCc2ccccc2)=C(C#N)C12CCCCC2	23	-4	99*	2	64*	59	61*	72*
CNC(=O)CSc1cn(CC(=O)N(C(C)C)C(C)C)c2ccccc12	1	-3	16	-2	6	-8	nt	nt
COc1cc(SC)ccc1C(=O)Nc1nc2ccccc2[nH]1	-3	106*	nt	107*	100*	-5	99*	2
O=C(C[n+]1ccccc1)N/N=C/c1cc(Br)ccc1O	-7	-1	nt	8	12	10	nt	nt
O=C(CN1C(=O)CCS(=O)(=O)c2ccccc21)Nc1ccccc1F	-14	1	nt	2	3	-8	nt	nt
Cc1ccc(OCCn2cc(C(=S)N3CCCC3)c3ccccc32)cc1C	30	20	41	13	96*	-7	91*	54*
COc1ccc(NC(=O)CSc2ncnc3c2sc2ccccc23)c(OC)c1	-14	8	-6	-6	88*	41	16	nt
C=CCc1cc(Cl)ccc1OCCn1ccnc1	22	-3	nt	7	5	9	nt	nt
CCc1nc2sc3c(O)cc(=O)[nH]c3c2cc1C	-2	-2	-3	-1	22	1	nt	nt
CC(C)CN(Cc1cc(=O)oc2cc(-c3ccccc3)c(O)cc12)CC(C)C	17	42	nt	76*	80*	109*	-5	nt
CC(OC(=O)c1ccc(Cl)nc1)C(=O)NC1(C#N)CCCCC1 (centres undefined)	?	-2	nt	-9	7	-9	nt	nt
CC(=O)c1c(C(C)=O)c(C)n(Cc2ccccc2)c1C	-20	-4	2	1	0	-12	nt	nt
Cn1c2ccccc2c(=O)c2ccc(C#Cc3ccccn3)cc21	50	16	nt	2	-38	28	nt	nt
CC(C)(C)NC(=O)CC1C[C@H](C(=O)N2CCCCC2)[C@@]2(CCc3ccccc3)c3[nH]c4ccccc4c3CCN2C1=O (some centres undefined)	nt	-7	nt	nt	62*	2	50*	70*
CN(C)CC(O)CN1C(=O)NC(C)(C)C1=O (centres undefined)	-15	-2	-6	-3	-14	2	nt	nt
COc1ccccc1/C=C/C(=O)c1c2c(c(C)[nH]c1=O)CCCC2	-12	-16	77*	nt	85*	nt	99*	56*
CC(=O)Nc1ccc(NC(=O)Cn2cnc(S(=O)(=O)N3CCOCC3)c2)cc1	-13	-3	nt	-2	-26	10	nt	nt
SMILES	T cruzi inh	Beta apoptosis	L major viab	SKKanGAS inh	Mdm2-MdmX inh	CSC inhib	Mdm2-MdmX conf	FLuc counter
COc1ccc(-c2cc(C(F)(F)F)nc(S(C)(=O)=O)n2)cc1	-18	-31	100*	-5	101*	96*	80*	53*
O=C(COc1ccc(C(=O)c2ccccc2)cc1)NCc1ccc(F)cc1	-16	0	0	-6	63*	0	67*	76*
Cn1nc(-c2ccc(N3CCCCC3)c(NC(=O)c3ccco3)c2)c2ccccc2c1=O	66*	17	56*	31	88*	25	44*	41*
CCOC(=O)N1CCc2c(sc(NC(=O)c3ccc(Cl)s3)c2C(N)=O)C1	nt	nt	82*	nt	55*	86*	21	nt
COc1cccc2sc(N(CCCN(C)C)C(=O)c3ccc(S(=O)(=O)N4CCc5ccccc5C4)cc3)nc12	47	1	nt	15	62*	-1	23	nt
O=C(Nc1ccccc1)Nc1ccc(Cl)c([N+](=O)[O-])c1	35	45	53*	9	80*	-7	50*	43*
O=C(Nc1ccccc1N1CCCCC1)c1ccc(-c2cc(Cl)ccc2Cl)o1	12	3	nt	-7	50*	12	-14	nt
Cc1cccc(N2CCN(C(=O)c3ccc(CS(=O)(=O)c4ccccc4C)o3)CC2C)c1 (centres undefined)	16	21	59*	3	65*	-10	52*	82*
O=C1CCC2(CC1)NC(=O)N(c1ccccc1)N2	4	-1	10	5	5	-12	nt	nt
Cc1nc2c(C)cccc2cc1C(=O)N/N=C/c1ccc(N(C)C)cc1	-19	-6	-7	0	50*	64	49*	57*
Cc1cccc(NC(=O)CSc2nc(C)c(CC(=O)c3ccc(Br)cc3)c(C)c2C#N)c1C	8	?	-6	4	100*	36	6	nt
CC(C)(OC(=O)c1ccc(C#N)cc1)c1cc2ccccc2c(=O)o1	nt	-11	nt	nt	1	-10	nt	nt
COc1ccc(CNC[C@@H](CCCCN(C)Cc2ccc(OC)cc2)N2C[C@H](c3ccccc3)N(CCc3ccc(Cl)c(Cl)c3)C(=O)C2=O)cc1	25	99*	100*	13	99*	107*	100*	53*
